Source: ChEMBL document CHEMBL1125560, “Synthesis and physicochemical properties of sulfamate derivatives as topical antiglaucoma agents” (J Med Chem, 1992)

Legend:
[1] = Solubility in water at pH 5.0; format: physicochemical
In short: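 Not measured directly. Intrinsic solubility S0 comes from equilibrium solubility in pH 7.4 phosphate buffer (2–4 days, UV read-out). Solubility at pH 5 is then calculated as S = S0(1 + 10^(pKa1−pH) + 10^(pH−pKa2)), using the imidazole and sulfonamide pKa values.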

Oryctolagus cuniculus = assay: Compound was evaluated for decrease in intraocular pressure (IOP) (mmHg) at 1 hour postdosing to New Zealand white rabbits with 2% solubility; format: functional, Eye
In short: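 New Zealand white rabbits, at least six per test, 2–10 experiments. Eyes given one drop of topical anesthetic (proparacaine) before tonometer IOP readings, taken before dosing and at 1 h intervals after. Drug at 2% in 0.5% hydroxyethylcellulose, 50 μL to one eye, vehicle to the other. Value is treated-eye minus control-eye IOP at 1 h, mean.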

[2] = Compound was evaluated for partition coefficient at pH 7.4 (CHCl3/buffer); conditions: octanol/water
[3] = Intrinsic solubility of the compound; format: ADME; conditions: read-out: S
In short: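 Compound equilibrated 2–4 days in pH 7.4 phosphate buffer in sealed rotating tubes, amount tripled if all dissolved. pH and concentration then measured: solution filtered (0.2 μm), diluted, concentration read by UV spectrum. Intrinsic solubility S0 derived from S = S0(1 + 10^(pKa1−pH) + 10^(pH−pKa2)).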

[4] = (§1) Partition coefficient at pH 7.4 between chloroform and water as a measure of lipid solubility.; format: ADME; conditions: read-out: pKa1
In short: (§2)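 Drug dissolved in 0.05 M phosphate buffer, pH 7.4, and shaken with an equal volume of chloroform to equilibrium. Aqueous drug concentration found from carbonic anhydrase inhibitory activity of aqueous samples against a standard curve. Organic concentration obtained by difference. Reported as organic/aqueous concentration ratio.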

[5] = as §1
Carbonic anhydrase = Carbonic anhydrase (Bos taurus, UniProt P00921+Q95323+P18915+Q3SZX4); assay: Bovine erythrocyte carbonic anhydrase inhibitory activity of the compound.
[6] = Partition coefficient of the compound at pH 7.4 between chloroform and water as a measure of lipid solubility.; format: ADME; conditions: read-out: pKa2; in short: as §2

Structure (SMILES)	solubility [1] [µg/mL]	IOP (Oryctolagus cuniculus) [mmHg]	Partition coefficient [2]	solubility [3] [µg/mL]	pKa [4]	pKa [5]	IC50 (Carbonic anhydrase) [nM]	pKa [6]
CC(=O)Nc1nnc(S(N)(=O)=O)s1.Cl	< 710	0						
Cc1cn(-c2cccc(OCCOS(N)(=O)=O)c2)cn1.Cl	4900		4.6	220	6.34	8.96	210	
Cl.NS(=O)(=O)Oc1cccc(-n2ccnc2)c1	38000	1.5	0.28	11000	5.4	9.05	42	
Cl.NS(=O)(=O)OCCOc1cccc(-n2ccnc2)c1	1500	2.3	2.2	250	5.71	8.91	69	
Cc1nccn1-c1cccc(OCCOS(N)(=O)=O)c1.Cl	114000	1.7	1.1	1400	6.9		77	8.99
Cc1nccn1-c1cccc(OS(N)(=O)=O)c1.Cl	100000	0	0.18	3300	6.47	7.99	50	
Cc1cn(-c2cccc(OS(N)(=O)=O)c2)cn1.Cl	6300		0.73	470	6.09	8.08	94	
Cl.NS(=O)(=O)OCCOc1ccc(-n2ccnc2)cc1	7400	2.5	1.5	700	5.98	9.05	23	
Cl.NS(=O)(=O)Oc1ccc(-n2ccnc2)cc1	1000	1.3	0.16	230	5.54	8	120	
Cl.NS(=O)(=O)OCCCOc1ccc(-n2ccnc2)cc1	1600	0	5.5	120	6.09		250	9.22
